Source: ChEMBL document CHEMBL3120050, “Synthesis, receptor affinity and effect on pentylenetetrazole-induced seizure threshold of novel benzodiazepine analogues: 3-Substituted 5-(2-phenoxybenzyl)-4H-1,2,4-triazoles and 2-amino-5-(phenoxybenzyl)-1,3,4-oxadiazoles” (Bioorg Med Chem, 2014)

Assays:
Mus musculus [1] = test: Anticonvulsant activity in NMRI mouse assessed as pentylenetetrazole-induced clonic seizure threshold at 10 mg/kg, ip administered 60 mins before pentylenetetrazole challenge; assay type: functional; conditions: route intraperitoneal
In short: (§1)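 Male NMRI mice (24-30 g), at least eight per group, each used once. Compounds dispersed in 0.5% CMC and given i.p. in 10 ml/kg, 60 min before PTZ. PTZ (0.5% in saline) infused i.v. into the tail vein at 0.5 ml/min in unrestrained animals until forelimb clonus then full body clonus. Threshold = minimal PTZ dose (mg/kg) for clonic seizure, expressed as % and compared with CMC group; mean ± SEM.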

Mus musculus [2] = test: Anticonvulsant activity in NMRI mouse assessed as pentylenetetrazole-induced clonic seizure threshold at 5 mg/kg, ip administered 60 mins before pentylenetetrazole challenge; assay type: functional; conditions: route intraperitoneal; in short: as §1
Mus musculus [3] = test: Anticonvulsant activity in NMRI mouse assessed as pentylenetetrazole-induced clonic seizure threshold at 20 mg/kg, ip administered 60 mins before pentylenetetrazole challenge; assay type: functional; conditions: route intraperitoneal; in short: as §1
[4] = Displacement of [3H]flumazenil from GABAA/BZD receptor in Sprague-Dawley rat cortical membrane after 35 mins by competition binding assay
In short: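 Cortex from male Sprague-Dawley rats (300-350 g), homogenized in Tris-HCl, washed, and preincubated 30 min at 37°C; membranes stored at -20°C and used within 1-15 days. 100 µg membrane protein incubated with 8.6×10^-5 nmole [3H]-flumazenil plus increasing test ligand in 50 mM Tris-HCl pH 7.4 (0.5 mL), 30°C, 35 min. Stopped by centrifugation. Excess diazepam defined nonspecific binding. Triplicates; IC50 = 50% inhibition of specific binding.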

SMILES | Activity (Mus musculus [1]) [%] | Activity (Mus musculus [2]) [%] | Activity (Mus musculus [3]) [%] | IC50 [4] [nM] | Kd [4] [nM]
CCSc1nnc(Cc2ccccc2Oc2ccccc2)[nH]1 | 141.9 | 132.47 | 168.55 |  | 
c1ccc(CSc2nnc(Cc3ccccc3Oc3ccccc3)[nH]2)cc1 | 139.21 | 129.27 | 143.4 | 2.07 | 1.27
CCSc1nnc(Cc2ccc(Cl)cc2Oc2ccccc2Cl)[nH]1 | 139.99 | 133.58 | 173.98 | 1.63 | 1
Nc1nnc(Cc2ccc(Cl)cc2Oc2ccccc2F)o1 | 128.95 | 111.61 | 154.23 | 1.89 | 1.16
S=c1[nH]nc(Cc2ccccc2Oc2ccccc2)[nH]1 | 141.88 | 126.2 | 160.47 | 3.1 | 1.9
CSc1nnc(Cc2ccc(Cl)cc2Oc2ccccc2F)[nH]1 | 121.41 | 110.43 | 135.53 | 3.78 | 2.32
Nc1nnc(Cc2ccc(Cl)cc2Oc2ccccc2Cl)o1 | 132.44 | 125.22 | 170.25 | 1.75 | 1.1
CCOc1nnc(Cc2ccc(Cl)cc2Oc2ccccc2F)[nH]1 | 115.67 | 110.82 | 138.25 | 2.07 | 1.26
CN1C(=O)CN=C(c2ccccc2)c2cc(Cl)ccc21 [DIAZEPAM] |  |  |  | 2.86 | 1.75
CCOc1nnc(Cc2ccccc2Oc2ccccc2)[nH]1 | 125.79 | 122.56 | 143.52 | 3.49 | 2.14
CCSc1nnc(Cc2ccc(Cl)cc2Oc2ccccc2F)[nH]1 | 144.44 | 125.52 | 141.4 | 1.32 | 0.8
Nc1nnc(Cc2ccccc2Oc2ccccc2)o1 | 142.52 | 131.63 | 174.36 | 1.9 | 1.17
CCCSc1nnc(Cc2ccc(Cl)cc2Oc2ccccc2Cl)[nH]1 | 125.29 | 117.68 | 134.09 | 1.35 | 0.82
S=c1[nH]nc(Cc2ccc(Cl)cc2Oc2ccccc2Cl)[nH]1 | 138.87 | 124.08 | 158.77 | 1.78 | 1.09
Fc1ccccc1Oc1cc(Cl)ccc1Cc1n[nH]c(=S)[nH]1 |  |  |  | 1.36 | 0.836
Clc1ccc(Cc2nnc(SCc3ccccc3)[nH]2)c(Oc2ccccc2Cl)c1 | 122.18 | 112.52 | 128.77 | 2.23 | 1.36
CCOc1nnc(Cc2ccc(Cl)cc2Oc2ccccc2Cl)[nH]1 | 122.29 | 120.06 | 134.63 | 2.13 | 1.3
CSc1nnc(Cc2ccc(Cl)cc2Oc2ccccc2Cl)[nH]1 | 131.61 | 125.02 | 169.89 | 2.52 | 1.54
CCCSc1nnc(Cc2ccc(Cl)cc2Oc2ccccc2F)[nH]1 | 127.32 | 119.45 | 133.41 | 1.97 | 1.21
CSc1nnc(Cc2ccccc2Oc2ccccc2)[nH]1 | 132.83 | 120.26 | 147.06 | 1.38 | 0.84
CCCSc1nnc(Cc2ccccc2Oc2ccccc2)[nH]1 | 139.38 | 127.77 | 157.5 | 1.24 | 0.75
Fc1ccccc1Oc1cc(Cl)ccc1Cc1nnc(SCc2ccccc2)[nH]1 | 168.6 | 165.66 | 178.53 | 0.892 | 0.544
